Source: ChEMBL document CHEMBL4513216, “Probing the Open Global Health Chemical Diversity Library for Multistage-Active Starting Points for Next-Generation Antimalarials” (ACS Infect Dis, 2020)

Assay: Toxicity liver stage against HepG2, at 10uM
Assay type: cell-based
Design: test concentration 10 uM, cell line HepG2-A16-CD81EGFP
Conditions: human, HepG2-A16-CD81EGFP cells; read-out: INHIBITION
Summary of the method: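 Uninfected HepG2-A16-CD81EGFP cells, 3 × 10^3 per well, 1536-well, plated on prespotted compound at 10 μM final, parasite-free screening media added to match infected plates; puromycin 10 μM positive, DMSO 0.5% negative; run in parallel with 48 h PbLuc assay at 37 °C, 5% CO2; viability by CellTiter-Glo luminescence, normalized to controls.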

| SMILES | cytotoxicity at 10 µM |
| --- | --- |
| CCOc1no[n+]([O-])c1-c1ccccc1 | -6.59% |
| Cn1cc(CN2CCOC(Cc3cccc(F)c3)C2)cn1 (stereo not given) | -2.62% |
| O=C(C1CC1)N1CC[C@H](c2nc3ccccc3o2)C1 | -4.07% |
| COc1ccc2c(c1)OC1(CCN(Cc3cccc(C)c3)CC1)CC2=O | 5.5% |
| O=C(CCc1nnc2ccccn2c1=O)NCc1cccnc1 | -1.74% |
| CSCCC(Nc1nc(C)cc(C)n1)C(=O)NC1CCCC1 (stereo not given) | -4.87% |
| O=S(=O)(Nc1cnc(N2CCCC2)nc1)c1ccc(C(F)(F)F)cc1 | 3.15% |
| O=C(Cc1ccco1)N1CCC2(CCOCC2COCC2CC2)CC1 (stereo not given) | 4.65% |
| CCN1CCc2cc(C(=O)N(C)C)c(NCC3CC3)nc2CC1 | 4.65% |
| Cc1nc(CN2C(=O)CCC23CCN(c2ncccc2C)CC3)cs1 | -2.07% |
| CN(C)CCOCC1CN(C(=O)c2ccccn2)Cc2ccnn2C1 (stereo not given) | -3.55% |
| CS(=O)(=O)N[C@@H]1CN(Cc2ccoc2)C[C@@H]2CCCO[C@@H]21 | 13.2% |
| COCC(=O)NCc1cc(=O)n2c(n1)CN(Cc1ccoc1)CCC2 | -124% |
| CC(C)CCN1C[C@H]2CCN(C(=O)NC3CCCC3)CC[C@H]2S1(=O)=O | 4.87% |
| Cc1ncsc1CN1CC[C@H]2OCC[C@@]2(C(=O)N2CCCC2)C1 | 7.63% |
| Cc1cccc(CN2CC3(CCNCC3)OCC2=O)n1 | -21.7% |
| CC(C)(C)CC(=O)N1CC[C@@H]2[C@H](CC1)N(S(C)(=O)=O)CCS2(=O)=O | -8.68% |
| Cn1c(=O)n(C)c2nc(Br)c(CC(=O)c3ccccc3)n2c1=O | 0.9% |
| Cc1ccnc(NC(=O)c2cnc(C3CCCNC3)cn2)c1 (stereo not given) | 3.33% |
| Cc1cc(N2CCOC(c3ccc(C(N)=O)cn3)C2)ncn1 (stereo not given) | 5.45% |
| CNc1ccc(CC2CCCN(Cc3c[nH]cn3)C2)nn1 (stereo not given) | -1.71% |
| Cc1cnc(-c2nc(O)c3c(n2)CN(C(=O)C2CCCC2)CC3)cn1 | -1.39% |

| SMILES | cytotoxicity at 10 µM |
| --- | --- |
| CN1CCN(C(=O)c2cncc(CC3CCCN(C)C3)c2)CC1 (stereo not given) | 7.87% |
| CN(C)C(=O)C1CN(Cc2cscn2)CCN(S(C)(=O)=O)C1 (stereo not given) | -6.46% |
| CNC(=O)CN1CCC(CN(C)Cc2ccccc2N(C)C)CC1 | -6.23% |
| CCN(CC)S(=O)(=O)NCC1COc2ccccc2O1 (stereo not given) | 0.347% |
| Cc1cc(NC(=O)NCc2nccn2C)ccc1OC(C)C | -2.74% |
| CC(=O)c1cccc(OCCCC(=O)NC(C#N)CC(C)C)c1 (stereo not given) | -41.3% |
| CC(C)C(C)NC(=O)CNc1cc2c(cc1Cl)NC(=O)CO2 (stereo not given) | 0.529% |
| CCn1cnnc1CNC(=O)NCC(C(C)C)N1CCC(C)CC1 (stereo not given) | -4.65% |
| Cc1ccc(C(=O)N2CCC3(CCCC3)CC2)c(=O)[nH]1 | 2.24% |
| CC(NC(=O)CNS(C)(=O)=O)c1ccccc1Oc1ccccc1 (stereo not given) | 4.69% |
| CCOCC(=O)NCc1cc(Br)ccc1OC(F)F | 21.9% |
| Cc1nc(CN2CCC(CNC(=O)C3(C)CCCC3)CC2)oc1C | 7.66% |
| CNC(=O)CN(C)C(=O)c1cc(Cl)c(Cl)n1C | 4.4% |
| CC(C)CNC(=O)Cn1cc(C(N)=O)c(-c2ccccc2)n1 | -6.98% |
| COc1c(Cl)cc(C(=O)NCCNc2ncccn2)cc1Cl | -9.32% |
| CCOc1ccc(NC2CCN(C(C)C)C2=O)cn1 (stereo not given) | -17% |
| CCOc1cccc(CCNC(=O)Cc2cccc(O)c2)n1 | -5.26% |
| Cc1ccc(CNC(=O)CCN2CCN(c3ccccn3)CC2)n1C | 19.8% |
| O=C(COCC1CC1)Nc1ncccc1O | 11% |
| O=C(NC1(C(=O)NC2CCCC2)CCCC1)c1ccc2[nH]ncc2c1 | 4.73% |
| CNc1cc2c(nn1)CCN(C(=O)c1ccccc1-n1cccn1)C2 | 1.91% |
| Cc1ccc(C(=O)NCC2CCCCO2)c(=O)[nH]1 (stereo not given) | -0.628% |

| SMILES | cytotoxicity at 10 µM |
| --- | --- |
| CCc1nncn1CCNC(=O)Nc1ccc(OC)c(C)c1 | 9.89% |
| Cc1nsc(N2CCN(C(=O)Nc3cccc(C#N)c3)CC2)n1 | -18.7% |
| CN(c1ccc(CNc2c(Cl)cccc2C#N)cc1)S(C)(=O)=O | -66.9% |
| FC(F)(F)C1CCc2nnc(CNCc3ccsc3)n2C1 (stereo not given) | 0.847% |
| O=C(NCC(F)(F)F)NC1CCCc2c1cnn2CCO (stereo not given) | 4.44% |
| Cc1cc(C)c2c(OCC(=O)NC(C)C)nn(C)c2n1 | -7.25% |
| Cn1cc(C2COC3(CCN(C(=O)c4cccn4C)CC3)C2)cn1 (stereo not given) | -75.4% |
| O=C(c1cscn1)N1CCC[C@]2(C[C@@H](OCC3CC3)CO2)C1 | -69.9% |
| CC(C)NC(=O)c1cc2c(c3ccccc3n2C)n1C(=O)N(C)C | -79.4% |
| Cc1ccc(C(=O)N2CCO[C@H]3[C@H](OCC4CCOCC4)CC[C@@H]32)o1 | 4.28% |
| COCC(=O)N1CCCC2(CCN(c3ccsc3)C2=O)C1 (stereo not given) | 6.66% |
| c1ccc(CN2C[C@@H]3OCCN(CC4CCCO4)[C@@H]3C2)nc1 (stereo not given in full) | 0.616% |
| CN(CCc1ccccc1)C(=O)CN1C(=O)OC[C@@H]1c1ccccc1 | -47% |
| CCCc1n[nH]c(=O)n1Cc1ccccc1F | 2.24% |
| Cc1ccccc1C1CCN(CCNC(=O)CS(C)(=O)=O)C1 (stereo not given) | -49.5% |
| COc1cccc2c1OCC(C(=O)N(Cc1ccncc1)CC(C)C)C2 (stereo not given) | -13.9% |
| Cc1cc(CNC(=O)C(c2ccc(F)cc2)N(C)C)n[nH]1 (stereo not given) | -15% |
| Nc1ncc(C(=O)N2CCCC(N)CC2)c(-c2ccccc2)n1 (stereo not given) | -132% |
| CNS(=O)(=O)CCn1cc(-c2cc3c(cc2OC)CCC3)nn1 | -2.12% |
| O=C1CC(NS(=O)(=O)N2CCOCC2)CN1Cc1ccc(F)cc1 (stereo not given) | -11% |
| COCc1nc(C2CC2)nn1-c1ccccc1Cl | -0.808% |
| Cc1ccsc1-c1cc(C(=O)O)cc(S(=O)(=O)NCc2ccccn2)c1 | -63.8% |

| SMILES | cytotoxicity at 10 µM |
| --- | --- |
| CC[C@@H](c1ccccc1)n1c(C2CC2)n[nH]c1=O | -8.67% |
| CN(C)CC1(O)CCCN(C(=O)c2cnc(-c3ccccn3)nc2)C1 (stereo not given) | -5.53% |
| NC(=O)c1cncc(-n2ccc(-c3cnccn3)n2)c1 | -11.9% |
| O=C(c1cc(Br)ccc1Cl)N1CCN(Cc2ccco2)CC1 | -49.4% |
| CCC[C@@H]1CN(Cc2ccc(C(F)(F)F)nc2)C[C@H]1NS(C)(=O)=O | 10.5% |
| Cc1ncc(CC(=O)N2CCC(N3C[C@@H](C)O[C@@H](C)C3)CC2)c(=O)[nH]1 | 3.26% |
| Cc1nc(-c2ccccc2)n(CC(=O)NC2CCCCC2)n1 | -1.16% |
| CCOc1ccc(CC(=O)N2CCCC(n3nc(C)nc3C)C2)cc1 (stereo not given) | -3.18% |
| Cc1cnn(CC2CN(Cc3ccc(C(N)=O)cc3)CCO2)c1 (stereo not given) | -2.28% |
| CC(C)Cc1cc(NC(=O)c2ccccn2)n(C)n1 | -7.22% |
| Cc1cc(C(=O)N2CCCC2)ccc1NCC(=O)N1CCCCC1C (stereo not given) | 5.12% |
| Cc1nn(C)c(Cl)c1C1CCCN1Cc1nc(C2CC2)no1 (stereo not given) | -6.42% |
| CC(C)c1ncc2c(n1)CN(CC(=O)Nc1ccncc1)CC2 | -3.23% |
| CSc1nccn1-c1cccc(C(=O)NCCN2CCS(=O)(=O)CC2)c1 | -3.97% |
| CCn1cc(NC(=O)C2CCN(CC(=O)NCC(C)C)CC2)cn1 | -7.52% |
| NC(=O)CC1CCCCN1C(=O)c1cccc(C(F)(F)F)c1 (stereo not given) | -1.03% |
| O=C(NCCNc1cnccn1)N1CCCC(N2CCCC2)C1 (stereo not given) | -3.12% |
| COCCN1CCN(CC(C)(O)c2cccc(C(F)(F)F)c2)CC1 (stereo not given) | -24.2% |
| CCc1ccc(OCC(O)CN2CCN(CC)CC2)cc1 (stereo not given) | -6.54% |
| CS(=O)(=O)NC1CCCN(C(=O)Nc2cccnc2)C1 (stereo not given) | -14.2% |
| COc1ccc(CNCc2ccnc(N3CCCCC3)c2)cc1OC | 0.222% |
| CC(=O)c1cccc(OCC(=O)NS(=O)(=O)c2ccc(C)s2)c1 | -8.29% |

| SMILES | cytotoxicity at 10 µM |
| --- | --- |
| Cc1cccc(NC2CCN(C(=O)Nc3cc(C)on3)CC2)n1 | -13.7% |
| Cc1cc(CN2CCN(c3nn4cc(C)nc4s3)CC2)on1 | 6.4% |
| Cc1cnn(C2CCCN(C(=O)c3ccnc(-n4ccnc4)c3)C2)c1 (stereo not given) | -1.88% |
| O=C(NCc1cccnc1)C1CC(=O)N(CC2CC2)C1 (stereo not given) | -3.46% |
| O=C(NCCCn1cncn1)NCC(c1ccccc1)N1CCCC1 (stereo not given) | -3.99% |
| CC1CCN(C(=O)CN(Cc2ccco2)C2CC2)CC1 | -4.74% |
| CN(Cc1ncc(-c2ccccc2)o1)CC1CCCN1c1cccnn1 (stereo not given) | 3.75% |
| Cc1ncc(CN(C)CCO)c2cc(C(=O)c3ccc(Br)cc3)oc12 | -0.227% |
| Cc1ccc(C2(CN3CCN(Cc4cn(C)nc4C)CC3)CC2)cc1 | 1.74% |
| COc1ccc(Cn2c(C3CCNCC3)cc3cccnc32)cc1 | -4.45% |
| O=C(COc1ccccc1)N1C[C@@H](O)[C@H](N2CCCC2)C1 | -6.54% |
| CCN1CCCC12CCN(C(=O)c1ccsc1)CC2 | -152% |
| CN(Cc1ccco1)Cc1cncc2c1CCN(c1ncccn1)C2 | -6.42% |
| COCCN1CCN(Cc2ccncc2)c2ncccc2C1 | -70.9% |
| Cn1cccc1C(=O)N1C[C@@H]2CCN(c3cccnc3)C[C@@H]2C1 | -58.3% |
| O=C([C@H]1C[C@H]2OCC[C@H]2N(Cc2cccnc2)C1)N1CCCCO1 | -69.8% |
| CCOCCN1Cc2ncn(C)c2C(COCC2CCOCC2)C1 (stereo not given) | -70.6% |
| O=C1C[C@H]2[C@@H](CCN2C(=O)Cc2cccs2)N1Cc1ccncc1 | 6.12% |
| CN(Cc1ccccc1)C1COC2(CCN(Cc3nccs3)CC2)C1 (stereo not given) | -19.5% |
| Cc1cccc(C(=O)N2CC(C(=O)NCC3CC3)C3(CCOCC3)C2)n1 (stereo not given) | 2.11% |
| O=C(c1ccco1)N1C[C@H]2CCCN(Cc3cccs3)[C@H]2C1 | 5.71% |
| CC(C)CN1CC[C@@H]2[C@H](CC1)N(C(=O)c1ccccc1)CCS2(=O)=O | -128% |
